Test results: ChEMBL document CHEMBL1240399 (Antimicrob Agents Chemother, 2010)
Values after ≈ are worked out from the molar mass of the structure shown.

Columns and labels:
Pseudomonas aeruginosa [1] = assay: Antibacterial activity against Pseudomonas aeruginosa NL68 expressing GES-13 beta lactamase; type: functional
Escherichia coli [2] = assay: Antibacterial activity against Escherichia coli DH5alpha pB-ges-1; type: functional
Escherichia coli [3] = assay: Antibacterial activity against Escherichia coli DH5alpha pB-ges-13 plasmid; type: functional
Escherichia coli [4] = assay: Antibacterial activity against Escherichia coli DH5alpha; type: functional
Escherichia coli [5] = assay: Antibacterial activity against Escherichia coli DH5alpha pB-ges-13 plasmid in presence of 2 ug/ml clavulanic acid; type: functional
Escherichia coli [6] = assay: Antibacterial activity against Escherichia coli DH5alpha pB-ges-1in presence of 2 ug/ml clavulanic acid; type: functional
Escherichia coli [7] = assay: Antibacterial activity against Escherichia coli DH5alpha in presence of 2 ug/ml clavulanic acid; type: functional
Pseudomonas aeruginosa [8] = assay: Antibacterial activity against Pseudomonas aeruginosa NL68 expressing GES-13 beta lactamase in presence of 4 ug/ml Tazobactam; type: functional
Pseudomonas aeruginosa [9] = assay: microbe, parasite or virus in culture; settings: NL68
Escherichia coli [10] = assay: microbe, parasite or virus in culture; settings: DH5alpha
Escherichia coli [11] = assay: microbe, parasite or virus in culture; settings: DH5alpha; remark: listed apart in the source
Escherichia coli [12] = assay: microbe, parasite or virus in culture; settings: DH5alpha; remark: listed apart in the source
Beta-lactamase GES-13 = Beta-lactamase GES-13 (Pseudomonas aeruginosa, UniProt D1MIX9); assay: Inhibition of Pseudomonas aeruginosa GES-13 beta lactamase
Method in brief: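 GES-13 purified from E. coli DH5α carrying pB-ges13: sonicated in 20 mM Tris pH 8.0, then Q-Sepharose and S-Sepharose chromatography, >95% pure by SDS-PAGE. Enzyme preincubated with a range of inhibitor concentrations for 3 min at 30°C. Residual hydrolysis of 100 μM cephalothin reporter followed spectrophotometrically. Value given as IC50.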

Beta-lactamase GES-13, sequence (D1MIX9 whole entry): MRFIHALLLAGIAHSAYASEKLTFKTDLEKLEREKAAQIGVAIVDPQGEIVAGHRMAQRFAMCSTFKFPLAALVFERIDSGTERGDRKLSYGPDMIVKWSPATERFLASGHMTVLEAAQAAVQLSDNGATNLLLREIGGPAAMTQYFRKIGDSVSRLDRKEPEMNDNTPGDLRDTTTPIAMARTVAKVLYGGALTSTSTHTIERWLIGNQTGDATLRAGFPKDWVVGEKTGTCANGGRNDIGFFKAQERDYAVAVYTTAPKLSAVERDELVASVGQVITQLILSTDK

Compound	MIC (Pseudomonas aeruginosa [1]) [µg/mL]	MIC (Escherichia coli [2]) [µg/mL]	MIC (Escherichia coli [3]) [µg/mL]	MIC (Escherichia coli [4]) [µg/mL]	MIC (Escherichia coli [5]) [µg/mL]	MIC (Escherichia coli [6]) [µg/mL]	MIC (Escherichia coli [7]) [µg/mL]	MIC (Pseudomonas aeruginosa [8]) [µg/mL]	MIC (Pseudomonas aeruginosa [9]) [µg/mL]	MIC (Escherichia coli [10]) [µg/mL]	MIC (Escherichia coli [11]) [µg/mL]	MIC (Escherichia coli [12]) [µg/mL]	IC50 (Beta-lactamase GES-13) [nM]
CO/N=C(\C(=O)N[C@@H]1C(=O)N2C(C(=O)[O-])=C(C[N+]3(C)CCCC3)CS[C@H]12)c1csc(N)n1	64 (≈ 133 µM)	1 (≈ 2.08 µM)	–	–	–	–	–	–	–	–	–	–	–
CC1(C)S[C@@H]2[C@H](NC(=O)[C@H](N)c3ccc(O)cc3)C(=O)N2[C@H]1C(=O)O [AMOXICILLIN]	–	≥ 512	≥ 512	2 (≈ 5.47 µM)	32	64	2	–	–	–	–	–	–
C[C@H]1[C@H](NC(=O)/C(=N\OC(C)(C)C(=O)O)c2csc(N)n2)C(=O)N1S(=O)(=O)O [AZTREONAM]	–	1 (≈ 2.3 µM)	8 (≈ 18.4 µM)	–	–	–	–	–	–	–	–	–	–
N[C@@H](C(=O)N[C@@H]1C(=O)N2C(C(=O)O)=C(Cl)CS[C@H]12)c1ccccc1 [CEFACLOR ANHYDROUS]	–	≥ 512	≥ 512	4 (≈ 10.9 µM)	–	–	–	–	–	–	–	–	–
CO/N=C(\C(=O)N[C@@H]1C(=O)N2C(C(=O)O)=C(COC(C)=O)CS[C@H]12)c1csc(N)n1 [CEFOTAXIME]	–	4 (≈ 8.78 µM)	8 (≈ 17.6 µM)	0.12 (≈ 0.263 µM)	–	–	–	–	–	–	–	–	–
CO[C@@]1(NC(=O)Cc2cccs2)C(=O)N2C(C(=O)O)=C(COC(N)=O)CS[C@@H]21 [CEFOXITIN]	–	8 (≈ 18.7 µM)	8 (≈ 18.7 µM)	4 (≈ 9.36 µM)	–	–	–	–	–	–	–	–	–
CC(C)(O/N=C(\C(=O)N[C@@H]1C(=O)N2C(C(=O)[O-])=C(C[n+]3ccccc3)CS[C@H]12)c1csc(N)n1)C(=O)O [CEFTAZIDIME]	≥ 512	256 (≈ 468 µM)	≥ 512	0.5 (≈ 0.915 µM)	16	16	0.5	256	≥ 512	4 (≈ 7.32 µM)	16 (≈ 29.3 µM)	0.5 (≈ 0.915 µM)	–
CO/N=C(\C(=O)N[C@@H]1C(=O)N2C(C(=O)O)=C(CSc3nc(=O)c(O)nn3C)CS[C@H]12)c1csc(N)n1 [CEFTRIAXONE]	–	16 (≈ 28.9 µM)	16 (≈ 28.9 µM)	0.12 (≈ 0.216 µM)	–	–	–	–	–	–	–	–	–
CO/N=C(\C(=O)N[C@@H]1C(=O)N2C(C(=O)O)=C(COC(N)=O)CS[C@H]12)c1ccco1 [CEFUROXIME]	–	≥ 512	≥ 512	2 (≈ 4.71 µM)	–	–	–	–	–	–	–	–	–
C[C@@H](O)[C@H]1C(=O)N2C(C(=O)O)=C(SCCNC=N)C[C@H]12 [IMIPENEM ANHYDROUS]	16 (≈ 53.4 µM)	–	–	–	–	–	–	16	–	–	–	–	150
C[C@@H](O)[C@H]1C(=O)N2C(C(=O)O)=C(S[C@@H]3CN[C@H](C(=O)N(C)C)C3)[C@H](C)[C@H]12 [MEROPENEM]	32 (≈ 83.4 µM)	≤ 0.06	≤ 0.06	≤ 0.06	–	–	–	–	–	–	–	–	–
CCN1CCN(C(=O)N[C@@H](C(=O)N[C@@H]2C(=O)N3[C@@H]2SC(C)(C)[C@@H]3C(=O)O)c2ccccc2)C(=O)C1=O [PIPERACILLIN]	256 (≈ 495 µM)	64 (≈ 124 µM)	64 (≈ 124 µM)	1 (≈ 1.93 µM)	–	–	–	128	–	2 (≈ 3.86 µM)	16 (≈ 30.9 µM)	0.5 (≈ 0.966 µM)	–
CC1(C)S[C@@H]2[C@H](NC(=O)[C@H](C(=O)O)c3ccsc3)C(=O)N2[C@H]1C(=O)O [TICARCILLIN]	≥ 512	≥ 512	≥ 512	2 (≈ 5.2 µM)	16	32	2	–	≥ 512	–	–	–	–
